Measurements reported in PMC4263960 (Pediatric blood & cancer, 2013).
Like-named read-outs stand apart in the source and are kept apart here.

Assays:
CHLA-9 cell line = experiment: DIMSCAN in vitro cytotoxicity testing, CHLA-9; assay type: cell-based
How it was run: (§1)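 Test compound incubated with cells of a 24-line pediatric cancer panel for 96 h at 0.1 nM to 1 μM, then assessed by DIMSCAN. Relative IC50 (rIC50) derived per line. Panel comparison value is the panel rIC50 divided by the rIC50 of each cell line.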

CCRF-CEM cell line = experiment: DIMSCAN in vitro cytotoxicity testing, CCRF-CEM; assay type: cell-based; conditions: for IC50: Homo sapiens, CCRF-CEM, 96 h
How it was run: as §1

[1] = tested on: ALL-4 ALL B-precursor xenograft; experiment: PPTP in vivo xenograft testing, ALL-4; design: species or system mice
[2] = tested on: OS-9 osteosarcoma xenograft; experiment: PPTP in vivo xenograft testing, OS-9; design: species or system mice
Rh30 cell line = experiment: DIMSCAN in vitro cytotoxicity testing, Rh30; assay type: cell-based
How it was run: as §1

BT-12 cell line = experiment: DIMSCAN in vitro cytotoxicity testing, BT-12; assay type: cell-based
How it was run: as §1

TC-71 Ewing xenograft = experiment: PPTP in vivo xenograft testing, TC-71; design: species or system mice
[3] = tested on: Rh41 ALV rhabdomyosarcoma xenograft; experiment: PPTP in vivo xenograft testing, Rh41; design: species or system mice
[4] = tested on: Rh30 ALV rhabdomyosarcoma xenograft; experiment: PPTP in vivo xenograft testing, Rh30; design: species or system mice
[5] = tested on: Rh30R ALV rhabdomyosarcoma xenograft; experiment: PPTP in vivo xenograft testing, Rh30R; design: species or system mice
[6] = tested on: OS-17 osteosarcoma xenograft; experiment: PPTP in vivo xenograft testing, OS-17; design: species or system mice
Ramos-RA1 cell line = experiment: DIMSCAN in vitro cytotoxicity testing, Ramos-RA1; assay type: cell-based
How it was run: as §1

[7] = tested on: NB-1691 neuroblastoma xenograft; experiment: PPTP in vivo xenograft testing, NB-1691; design: species or system mice
RS4;11 cell line = experiment: DIMSCAN in vitro cytotoxicity testing, RS4; assay type: cell-based
How it was run: as §1

[8] = tested on: OS-1 osteosarcoma xenograft; experiment: PPTP in vivo xenograft testing, OS-1; design: species or system mice
CHLA258 Ewing xenograft = experiment: PPTP in vivo xenograft testing, CHLA258; design: species or system mice
KT-13 Wilms xenograft = experiment: PPTP in vivo xenograft testing, KT-13; design: species or system mice
[9] = tested on: PPTP solid tumor xenografts; experiment: PPTP in vivo testing, solid tumor xenograft panels summary; design: species or system mice
[10] = tested on: ALL-2 ALL B-precursor xenograft; experiment: PPTP in vivo xenograft testing, ALL-2; design: species or system mice
[11] = tested on: NB-EBc1 neuroblastoma xenograft; experiment: PPTP in vivo xenograft testing, NB-EBc1; design: species or system mice
[12] = Human pharmacokinetics of eribulin; assay type: in vivo, humans; conditions: plasma, intravenous, 1.4 mg/m2
[13] = 1.5 mg/kg IP Q4Dx3 repeated at Day 21
[14] = 1 mg/kg IP Q4Dx3 repeated at Day 21
[15] = NB-EBc1, 1 mg/kg IP Q4Dx3 repeated at Day 21

## C=C1C[C@@H]2CC[C@@]34C[C@H]5O[C@H]6[C@@H](O3)[C@H]3O[C@H](CC[C@@H]3O[C@H]6[C@H]5O4)CC(=O)C[C@@H]3[C@@H](OC)[C@@H](C[C@H](O)CN)O[C@H]3C[C@H]3O[C@@H](CC[C@@H]1O2)C[C@@H](C)C3=C [Eribulin]
CHLA-9 cell line; 96 h, read-out: rIC50
  IC50: 0.16 nM
CHLA-9 cell line; CHLA-9
  Panel rIC50/Line rIC50: 1.68
  Relative in/out%: −49%
  Ymin % (observed): 1.82%
CCRF-CEM cell line; CCRF-CEM (1)
  Panel rIC50/Line rIC50: 0.17
  Relative in/out%: −100%
  Ymin % (observed): 0.01%
CCRF-CEM cell line; CCRF-CEM (2)
  Panel rIC50/Line rIC50: 0.14
  Relative in/out%: −100%
  Ymin % (observed): 0.02%
CCRF-CEM cell line; read-out: rIC50, CCRF-CEM (1) ALL
  IC50: 1.62 nM
CCRF-CEM cell line; read-out: rIC50, CCRF-CEM (2) ALL
  IC50: 1.88 nM
[1]; 1.5 mg/kg IP
  EFS activity: High (High activity requires: (a) an EFS T/C >2; (b) a significant difference in EFS distributions, and (c) a net reduction in median tumor volume for animals in the treated group at the end of treatment as compared to at treatment initiation)
  Response activity: High (A high level of activity is indicated by a score of 6 or more)
[1]; [13]
  EFS T/C: >4.3
[1]; CD45%, 1.5 mg/kg IP
  Median final RTV (CD45%): 0.0%
[2]; 1 mg/kg IP
  EFS activity: Low (Low activity = EFS T/C <2)
  Response activity: Low (low activity by a score of <2)
  T/C volume activity: Low (Low activity = T/C >0.45)
[2]; [14]
  EFS T/C: 1.4
  Median final RTV (CD45%): >4
  Time to event: 26.3
[2]; 1 mg/kg IP, Day 21 or earlier
  Tumor volume T/C: 0.61
Rh30 cell line; Rh30
  Panel rIC50/Line rIC50: 2.47
  Relative in/out%: −23%
  Ymin % (observed): 12.75%
Rh30 cell line; Rh30, 96 h, read-out: rIC50
  IC50: 0.11 nM
BT-12 cell line; BT-12
  Panel rIC50/Line rIC50: 1.83
  Relative in/out%: −74%
  Ymin % (observed): 2.12%
BT-12 cell line; Homo sapiens, BT-12, 96 h, read-out: rIC50
  IC50: 0.15 nM
TC-71 Ewing xenograft; 1 mg/kg IP
  Response activity: High (A high level of activity is indicated by a score of 6 or more)
  T/C volume activity: Int (Intermediate activity = T/C ≤0.45 but >0.15)
TC-71 Ewing xenograft; [14]
  EFS T/C: >1.5
  Median final RTV (CD45%): 2.3
TC-71 Ewing xenograft; 1 mg/kg IP, Day 21 or earlier
  Tumor volume T/C: 0.19
[3]; 1 mg/kg IP
  EFS activity: High (High activity requires: (a) an EFS T/C >2; (b) a significant difference in EFS distributions, and (c) a net reduction in median tumor volume for animals in the treated group at the end of treatment as compared to at treatment initiation)
  Response activity: High (A high level of activity is indicated by a score of 6 or more)
  T/C volume activity: High (High activity = T/C ≤0.15)
[3]; [14]
  EFS T/C: >3.0
  Median final RTV (CD45%): 0.0
[3]; 1 mg/kg IP, Day 21 or earlier
  Tumor volume T/C: 0.07
[4]; 1 mg/kg IP
  EFS activity: High (High activity requires: (a) an EFS T/C >2; (b) a significant difference in EFS distributions, and (c) a net reduction in median tumor volume for animals in the treated group at the end of treatment as compared to at treatment initiation)
  Response activity: High (A high level of activity is indicated by a score of 6 or more)
  T/C volume activity: High (High activity = T/C ≤0.15)
[4]; [14]
  EFS T/C: >3.8
  Median final RTV (CD45%): 0.0
[4]; 1 mg/kg IP, Day 21 or earlier
  Tumor volume T/C: 0.06
[5]; 1 mg/kg IP
  EFS activity: High (High activity requires: (a) an EFS T/C >2; (b) a significant difference in EFS distributions, and (c) a net reduction in median tumor volume for animals in the treated group at the end of treatment as compared to at treatment initiation)
  Response activity: High (A high level of activity is indicated by a score of 6 or more)
  T/C volume activity: High (High activity = T/C ≤0.15)
[5]; [14]
  EFS T/C: >4.3
  Median final RTV (CD45%): 0.0
[5]; 1 mg/kg IP, Day 21 or earlier
  Tumor volume T/C: 0.11
[6]; 1 mg/kg IP
  EFS activity: High (High activity requires: (a) an EFS T/C >2; (b) a significant difference in EFS distributions, and (c) a net reduction in median tumor volume for animals in the treated group at the end of treatment as compared to at treatment initiation)
  Response activity: High (A high level of activity is indicated by a score of 6 or more)
  T/C volume activity: Int (Intermediate activity = T/C ≤0.45 but >0.15)
[6]; [14]
  EFS T/C: >2.3
  Median final RTV (CD45%): 0.5
[6]; 1 mg/kg IP, Day 21 or earlier
  Tumor volume T/C: 0.25
Ramos-RA1 cell line; 96 h, read-out: rIC50
  IC50: < 0.1 nM
Ramos-RA1 cell line; Ramos-RA1
  Panel rIC50/Line rIC50: >2.74
  Relative in/out%: −100%
  Ymin % (observed): 0.00%
[7]; 1 mg/kg IP
  EFS activity: Low (Low activity = EFS T/C <2)
  Response activity: Low (low activity by a score of <2)
  T/C volume activity: Low (Low activity = T/C >0.45)
[7]; [14]
  EFS T/C: 1.1
  Median final RTV (CD45%): >4
  Time to event: 7.9
[7]; 1 mg/kg IP, Day 21 or earlier
  Tumor volume T/C: 0.80
RS4;11 cell line; Homo sapiens, RS4-11, 96 h, read-out: rIC50
  IC50: < 0.1 nM
RS4;11 cell line; RS4;11
  Panel rIC50/Line rIC50: >2.74
  Relative in/out%: −99%
  Ymin % (observed): 0.22%
[8]; 1 mg/kg IP
  Response activity: High (A high level of activity is indicated by a score of 6 or more)
  T/C volume activity: Low (Low activity = T/C >0.45)
[8]; [14]
  EFS T/C: >1.5
  Median final RTV (CD45%): 0.4
[8]; 1 mg/kg IP, Day 21 or earlier
  Tumor volume T/C: 0.64
CHLA258 Ewing xenograft; 1 mg/kg IP
  EFS activity: High (High activity requires: (a) an EFS T/C >2; (b) a significant difference in EFS distributions, and (c) a net reduction in median tumor volume for animals in the treated group at the end of treatment as compared to at treatment initiation)
  Response activity: High (A high level of activity is indicated by a score of 6 or more)
  T/C volume activity: High (High activity = T/C ≤0.15)
CHLA258 Ewing xenograft; [14]
  EFS T/C: >4.2
  Median final RTV (CD45%): 0.0
CHLA258 Ewing xenograft; 1 mg/kg IP, Day 21 or earlier
  Tumor volume T/C: 0.01
KT-13 Wilms xenograft; 1 mg/kg IP
  EFS activity: Int (Intermediate activity = criteria (a) and (b) above, but not having a net reduction in median tumor volume for treated animals at the end of the study)
  Response activity: High (A high level of activity is indicated by a score of 6 or more)
  T/C volume activity: High (High activity = T/C ≤0.15)
KT-13 Wilms xenograft; [14]
  EFS T/C: >3.3
  Median final RTV (CD45%): 1.1
KT-13 Wilms xenograft; 1 mg/kg IP, Day 21 or earlier
  Tumor volume T/C: 0.15
[9]; Ewing sarcoma xenografts
  xenografts with CR or maintained CR: four of five
[9]; Ewing sarcoma xenografts, listed as eribulin
  xenografts with CR or maintained CR: 4 of 5
[9]; evaluable Ewing sarcoma xenografts
  xenografts with high EFS T/C activity: three of four
[9]; evaluable osteosarcoma xenografts
  xenografts with high EFS T/C activity: three of five
[9]; evaluable solid tumor xenografts, 1 mg/kg
  xenografts with significant difference in EFS distribution compared to control: 29 of 35
[9]; glioblastoma xenografts
  xenografts with CR or maintained CR: two of four
  xenografts with high EFS T/C activity: two of four
[9]; osteosarcoma xenografts
  xenografts with CR or maintained CR: three of six
  xenografts with high activity: three
[9]; rhabdomyosarcoma xenografts
  xenografts with CR or maintained CR: six of seven
  xenografts with MCR: 6 of 7
  xenografts with high EFS T/C activity: six of seven
[9]; solid tumor models
  lines with high EFS T/C activity: 17
  lines with intermediate EFS T/C activity: seven
[9]; solid tumor xenografts, 1 mg/kg
  xenografts with objective response: 18 of 35
[10]; 1.5 mg/kg IP
  EFS activity: High (High activity requires: (a) an EFS T/C >2; (b) a significant difference in EFS distributions, and (c) a net reduction in median tumor volume for animals in the treated group at the end of treatment as compared to at treatment initiation)
  Response activity: High (A high level of activity is indicated by a score of 6 or more)
[10]; [13]
  EFS T/C: >2.8
[10]; CD45%, 1.5 mg/kg IP
  Median final RTV (CD45%): 0.0%
[11]; NB-EBc1, 1 mg/kg IP
  EFS activity: Low (Low activity = EFS T/C <2)
  Response activity: Low (low activity by a score of <2)
  T/C volume activity: Low (Low activity = T/C >0.45)
[11]; [15]
  EFS T/C: 1.1
  Median final RTV (CD45%): >4
  Time to event: 4.5
[11]; NB-EBc1, 1 mg/kg IP, Day 21 or earlier
  Tumor volume T/C: 0.82
[11]; NB-EBc1 neuroblastoma xenograft
  objective response: not responsive
[12]
  AUC: 1580 ng·h/mL
